Measured values from ChEMBL document CHEMBL4052588, “Design of a Biased Potent Small Molecule Inhibitor of the Bromodomain and PHD Finger-Containing (BRPF) Proteins Suitable for Cellular and in Vivo Studies” (J Med Chem, 2017).
Values after ≈ are worked out from the molar mass of the structure shown.

Experiments:
CREB-binding protein = CREB-binding protein (Homo sapiens, UniProt Q92793); test: Inhibition of human CREBBP expressed in Escherichia coli BL21 after 1 hr by BROMOscan assay
[1] = target: Nucleosome-remodeling factor subunit BPTF (Homo sapiens, UniProt Q12830); test: Inhibition of human His tagged FALZ incubated for 30 mins followed by addition of biotinylated peptide and further incubation for 30 mins measured by AlphaScreen assay
[2] = target: E3 ubiquitin-protein ligase TRIM33 (Homo sapiens, UniProt Q9UPN9); test: Inhibition of human TRIM33 expressed in Escherichia coli BL21 after 1 hr by BROMOscan assay
RKO = test: Growth inhibition of human RKO cells after 72 hrs; assay type: functional
ASPC1 = test: Growth inhibition of human AsPC1 cells after 72 hrs; assay type: functional; conditions: ASPC1, 72 h
Peregrin = target: T1, Peregrin (Homo sapiens, UniProt P55201); test: Binding affinity to human BRPF1 by isothermal titration calorimetry
T1 sequence (P55201 whole entry): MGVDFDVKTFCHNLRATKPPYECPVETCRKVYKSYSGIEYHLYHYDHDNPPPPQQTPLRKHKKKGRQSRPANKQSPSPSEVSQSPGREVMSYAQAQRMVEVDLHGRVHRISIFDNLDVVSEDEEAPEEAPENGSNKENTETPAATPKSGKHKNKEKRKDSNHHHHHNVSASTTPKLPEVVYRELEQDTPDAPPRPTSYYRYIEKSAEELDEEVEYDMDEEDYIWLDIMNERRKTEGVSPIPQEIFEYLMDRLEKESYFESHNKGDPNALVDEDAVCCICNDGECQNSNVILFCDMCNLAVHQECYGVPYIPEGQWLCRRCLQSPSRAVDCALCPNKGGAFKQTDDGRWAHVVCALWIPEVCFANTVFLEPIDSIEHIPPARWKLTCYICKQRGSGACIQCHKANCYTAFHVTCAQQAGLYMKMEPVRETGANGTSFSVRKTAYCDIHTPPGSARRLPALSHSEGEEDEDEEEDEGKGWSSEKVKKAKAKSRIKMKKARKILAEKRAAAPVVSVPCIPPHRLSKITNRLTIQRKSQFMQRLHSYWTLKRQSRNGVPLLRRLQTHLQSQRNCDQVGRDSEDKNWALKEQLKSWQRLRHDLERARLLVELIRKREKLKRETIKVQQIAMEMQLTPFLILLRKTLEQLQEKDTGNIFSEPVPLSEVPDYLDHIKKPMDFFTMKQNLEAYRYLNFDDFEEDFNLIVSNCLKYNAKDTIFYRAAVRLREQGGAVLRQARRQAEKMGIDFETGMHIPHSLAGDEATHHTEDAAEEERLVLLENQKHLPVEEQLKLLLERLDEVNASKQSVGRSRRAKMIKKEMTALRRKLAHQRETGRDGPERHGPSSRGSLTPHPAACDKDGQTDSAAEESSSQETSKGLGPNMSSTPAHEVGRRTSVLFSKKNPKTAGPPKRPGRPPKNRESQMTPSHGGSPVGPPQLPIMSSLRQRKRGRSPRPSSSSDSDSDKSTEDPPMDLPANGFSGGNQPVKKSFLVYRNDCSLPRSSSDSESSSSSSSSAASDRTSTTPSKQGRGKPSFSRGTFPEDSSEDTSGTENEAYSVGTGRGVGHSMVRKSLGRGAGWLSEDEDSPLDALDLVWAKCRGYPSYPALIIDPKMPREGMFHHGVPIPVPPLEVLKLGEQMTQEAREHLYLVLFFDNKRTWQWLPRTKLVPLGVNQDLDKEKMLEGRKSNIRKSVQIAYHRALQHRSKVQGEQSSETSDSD
Procedure, shortened: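 Titration of compound into BRPF1 bromodomain; binding heats recorded per injection, normalized enthalpies fitted by nonlinear least squares to a single-binding-site model to give KD, ΔH and TΔS.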

[3] = Volume of distribution in CD-1 mouse blood at 1 mg/kg, iv administered as bolus; assay type: ADME, organism-based; conditions: whole blood
Procedure, shortened: (§1)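 Female CD-1 mice (n = 3), single dosing: intravenous 1.0 mg/kg, or oral 3.0 mg/kg given as a suspension. Blood levels were followed over time to derive clearance, volume of distribution, elimination half-life, Cmax, Tmax, AUC0−∞, oral bioavailability and fraction absorbed.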

[4] = Growth inhibition of human MOLP8 cells after 72 hrs; assay type: functional; conditions: MOLP-8, 72 h
LS180 = test: Growth inhibition of human LS180 cells after 72 hrs; assay type: functional; conditions: LS180, 72 h
[5] = Growth inhibition of human SW403 cells after 72 hrs; assay type: functional; conditions: SW-403, 72 h
[6] = Aqueous solubility of compound; assay type: physicochemical; conditions: buffer
SK-CO-1 = test: Growth inhibition of human SKCO1 cells after 72 hrs; assay type: functional; conditions: SK-CO-1, 72 h
[7] = Tmax in CD-1 mouse blood at 3 mg/kg, po; assay type: ADME, organism-based; conditions: whole blood; procedure, shortened: as §1

Sequence of E3 ubiquitin-protein ligase TRIM33 (Q9UPN9 whole entry): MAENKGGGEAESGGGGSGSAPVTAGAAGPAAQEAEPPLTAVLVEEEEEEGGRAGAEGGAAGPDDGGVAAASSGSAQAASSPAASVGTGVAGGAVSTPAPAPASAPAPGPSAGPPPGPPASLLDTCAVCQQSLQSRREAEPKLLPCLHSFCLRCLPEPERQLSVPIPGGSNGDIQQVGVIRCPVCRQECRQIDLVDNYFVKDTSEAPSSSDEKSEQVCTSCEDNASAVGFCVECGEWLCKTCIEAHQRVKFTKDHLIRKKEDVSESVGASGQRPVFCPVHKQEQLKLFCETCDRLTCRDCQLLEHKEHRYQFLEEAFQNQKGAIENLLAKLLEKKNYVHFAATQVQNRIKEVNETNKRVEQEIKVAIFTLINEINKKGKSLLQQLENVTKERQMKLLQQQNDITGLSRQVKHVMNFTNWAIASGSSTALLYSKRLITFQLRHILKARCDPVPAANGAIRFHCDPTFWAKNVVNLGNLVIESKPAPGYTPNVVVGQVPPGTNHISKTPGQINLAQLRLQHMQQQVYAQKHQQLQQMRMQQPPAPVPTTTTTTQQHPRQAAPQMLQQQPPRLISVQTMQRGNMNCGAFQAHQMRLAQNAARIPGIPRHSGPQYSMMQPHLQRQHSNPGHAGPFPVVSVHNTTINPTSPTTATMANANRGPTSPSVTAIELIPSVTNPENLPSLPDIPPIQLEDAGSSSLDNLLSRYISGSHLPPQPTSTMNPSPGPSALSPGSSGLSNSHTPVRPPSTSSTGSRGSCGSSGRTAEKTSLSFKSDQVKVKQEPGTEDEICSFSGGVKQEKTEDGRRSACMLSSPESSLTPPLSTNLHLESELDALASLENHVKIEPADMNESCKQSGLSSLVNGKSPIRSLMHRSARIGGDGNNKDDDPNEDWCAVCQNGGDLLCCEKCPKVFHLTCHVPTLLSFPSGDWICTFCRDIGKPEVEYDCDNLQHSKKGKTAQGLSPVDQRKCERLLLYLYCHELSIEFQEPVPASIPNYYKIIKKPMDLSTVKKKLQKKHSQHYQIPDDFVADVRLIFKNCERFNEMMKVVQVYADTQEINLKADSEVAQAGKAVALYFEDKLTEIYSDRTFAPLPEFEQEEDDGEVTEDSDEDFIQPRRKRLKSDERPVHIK
Sequence of CREB-binding protein (Q92793 whole entry): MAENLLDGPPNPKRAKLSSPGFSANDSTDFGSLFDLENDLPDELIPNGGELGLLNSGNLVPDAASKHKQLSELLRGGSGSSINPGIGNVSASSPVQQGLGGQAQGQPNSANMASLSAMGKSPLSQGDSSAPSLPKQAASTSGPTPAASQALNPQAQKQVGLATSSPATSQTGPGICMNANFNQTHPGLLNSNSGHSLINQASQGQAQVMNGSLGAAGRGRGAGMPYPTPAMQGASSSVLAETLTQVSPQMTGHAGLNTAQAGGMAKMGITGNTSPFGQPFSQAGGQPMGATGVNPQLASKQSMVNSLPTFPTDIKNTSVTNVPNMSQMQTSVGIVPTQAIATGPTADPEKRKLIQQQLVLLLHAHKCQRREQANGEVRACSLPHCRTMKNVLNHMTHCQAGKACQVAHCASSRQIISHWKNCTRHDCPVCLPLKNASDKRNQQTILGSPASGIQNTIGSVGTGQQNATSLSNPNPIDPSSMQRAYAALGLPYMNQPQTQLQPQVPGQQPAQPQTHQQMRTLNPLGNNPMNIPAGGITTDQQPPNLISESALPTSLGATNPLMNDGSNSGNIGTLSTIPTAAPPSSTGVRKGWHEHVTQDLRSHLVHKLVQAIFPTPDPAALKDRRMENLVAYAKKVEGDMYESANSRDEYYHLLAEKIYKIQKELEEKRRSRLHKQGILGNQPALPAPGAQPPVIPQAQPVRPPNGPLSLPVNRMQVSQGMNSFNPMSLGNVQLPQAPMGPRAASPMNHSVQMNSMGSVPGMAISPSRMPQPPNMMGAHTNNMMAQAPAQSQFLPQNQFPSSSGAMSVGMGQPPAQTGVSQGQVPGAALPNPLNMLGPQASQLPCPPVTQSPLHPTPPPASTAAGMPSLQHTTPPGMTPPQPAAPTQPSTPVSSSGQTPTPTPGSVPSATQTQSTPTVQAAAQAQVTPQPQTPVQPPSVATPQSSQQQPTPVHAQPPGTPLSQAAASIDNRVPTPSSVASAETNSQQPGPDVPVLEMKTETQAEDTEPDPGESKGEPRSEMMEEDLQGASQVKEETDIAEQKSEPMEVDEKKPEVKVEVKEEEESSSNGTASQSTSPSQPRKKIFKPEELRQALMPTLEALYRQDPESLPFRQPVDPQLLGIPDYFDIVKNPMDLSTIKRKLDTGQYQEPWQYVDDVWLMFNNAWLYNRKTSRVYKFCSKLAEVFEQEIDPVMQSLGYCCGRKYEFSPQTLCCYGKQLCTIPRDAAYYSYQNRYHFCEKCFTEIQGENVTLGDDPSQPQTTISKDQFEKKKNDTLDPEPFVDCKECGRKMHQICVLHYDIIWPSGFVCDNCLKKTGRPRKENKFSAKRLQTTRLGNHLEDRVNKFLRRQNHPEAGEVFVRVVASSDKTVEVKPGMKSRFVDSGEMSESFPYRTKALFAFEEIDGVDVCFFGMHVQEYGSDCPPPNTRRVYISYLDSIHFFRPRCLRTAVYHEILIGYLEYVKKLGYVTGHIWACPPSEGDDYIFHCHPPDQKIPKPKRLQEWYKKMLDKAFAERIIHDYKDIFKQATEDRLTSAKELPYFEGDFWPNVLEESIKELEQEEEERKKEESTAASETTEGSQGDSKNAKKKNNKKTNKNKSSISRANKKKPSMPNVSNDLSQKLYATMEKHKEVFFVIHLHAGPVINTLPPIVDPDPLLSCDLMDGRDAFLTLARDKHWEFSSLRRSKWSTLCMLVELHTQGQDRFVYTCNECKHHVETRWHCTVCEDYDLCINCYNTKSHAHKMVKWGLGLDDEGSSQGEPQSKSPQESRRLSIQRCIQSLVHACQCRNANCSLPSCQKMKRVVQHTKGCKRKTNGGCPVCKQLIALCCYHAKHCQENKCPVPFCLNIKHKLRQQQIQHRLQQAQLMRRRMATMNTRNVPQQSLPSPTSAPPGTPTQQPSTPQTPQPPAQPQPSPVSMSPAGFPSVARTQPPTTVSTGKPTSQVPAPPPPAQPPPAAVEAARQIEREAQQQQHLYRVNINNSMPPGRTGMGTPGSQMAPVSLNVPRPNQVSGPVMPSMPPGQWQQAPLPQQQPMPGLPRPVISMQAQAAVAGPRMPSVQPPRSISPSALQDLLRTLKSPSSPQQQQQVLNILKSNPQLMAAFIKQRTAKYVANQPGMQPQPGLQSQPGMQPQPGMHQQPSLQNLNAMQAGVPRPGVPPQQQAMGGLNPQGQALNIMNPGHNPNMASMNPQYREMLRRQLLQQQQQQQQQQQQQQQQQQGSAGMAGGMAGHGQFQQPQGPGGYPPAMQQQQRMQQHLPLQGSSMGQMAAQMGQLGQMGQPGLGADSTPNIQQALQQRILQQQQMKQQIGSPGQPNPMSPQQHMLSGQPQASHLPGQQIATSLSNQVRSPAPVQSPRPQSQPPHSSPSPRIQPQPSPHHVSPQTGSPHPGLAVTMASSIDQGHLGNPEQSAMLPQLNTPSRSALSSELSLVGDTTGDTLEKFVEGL

IC50 (CREB-binding protein) | IC50 [1] | IC50 [2] | GI50 (ASPC1) | Kd (Peregrin) | Vd [3] | solubility [6] | GI50 (SK-CO-1) | Tmax [7] | Structure (SMILES) | GI50 (RKO) | GI50 [4] | GI50 (LS180) | GI50 [5]
> 100 µM | > 20 µM | > 100 µM | – | – | – | – | – | – | CCc1cc2cc(NS(=O)(=O)c3ccc(C#N)cc3)ccc2n(CC)c1=O | – | – | – | –
– | – | – | 1 to 10 µM | 0.04 µM | 0.7 L/kg | 100 µM (≈ 35.3 µg/mL) | 1 to 10 µM | 1 h | Cc1cc2cc(NS(=O)(=O)c3ccc(C#N)cc3)ccc2n(C)c1=O | 1 to 10 µM | 1 to 10 µM | 1 to 10 µM | 1 to 10 µM
